Experimental data reported in ChEMBL document CHEMBL5649170, “Sustained microglial depletion with CSF1R inhibitor impairs parenchymal plaque development in an Alzheimer's disease model” (Nat Commun, 2019).
Active and inactive are the calls of the source. The rule behind the calls is not given here.

Experiments:
Mus musculus [1] = assay: Antialzheimer activity in mouse harboring CX3CR1-GFP+/- assessed as microglial elimination in brain at 600 ppm administered as chow for 7 days relative to control; type: functional; settings: route po, time 7 day
[2] = biological target: T1, Macrophage colony-stimulating factor 1 receptor (Mus musculus) (UniProt P09581); assay: In vivo inhibition of CSF1R in 5XFAD mouse assessed as appearance of CAA in […] cortex at 600 ppm administered as rodent chow starting from 1.5 months and measured after 5 months by immunolabeling based confocal microscopic analysis; settings: route po, time 3.5 months
T1 sequence (whole entry): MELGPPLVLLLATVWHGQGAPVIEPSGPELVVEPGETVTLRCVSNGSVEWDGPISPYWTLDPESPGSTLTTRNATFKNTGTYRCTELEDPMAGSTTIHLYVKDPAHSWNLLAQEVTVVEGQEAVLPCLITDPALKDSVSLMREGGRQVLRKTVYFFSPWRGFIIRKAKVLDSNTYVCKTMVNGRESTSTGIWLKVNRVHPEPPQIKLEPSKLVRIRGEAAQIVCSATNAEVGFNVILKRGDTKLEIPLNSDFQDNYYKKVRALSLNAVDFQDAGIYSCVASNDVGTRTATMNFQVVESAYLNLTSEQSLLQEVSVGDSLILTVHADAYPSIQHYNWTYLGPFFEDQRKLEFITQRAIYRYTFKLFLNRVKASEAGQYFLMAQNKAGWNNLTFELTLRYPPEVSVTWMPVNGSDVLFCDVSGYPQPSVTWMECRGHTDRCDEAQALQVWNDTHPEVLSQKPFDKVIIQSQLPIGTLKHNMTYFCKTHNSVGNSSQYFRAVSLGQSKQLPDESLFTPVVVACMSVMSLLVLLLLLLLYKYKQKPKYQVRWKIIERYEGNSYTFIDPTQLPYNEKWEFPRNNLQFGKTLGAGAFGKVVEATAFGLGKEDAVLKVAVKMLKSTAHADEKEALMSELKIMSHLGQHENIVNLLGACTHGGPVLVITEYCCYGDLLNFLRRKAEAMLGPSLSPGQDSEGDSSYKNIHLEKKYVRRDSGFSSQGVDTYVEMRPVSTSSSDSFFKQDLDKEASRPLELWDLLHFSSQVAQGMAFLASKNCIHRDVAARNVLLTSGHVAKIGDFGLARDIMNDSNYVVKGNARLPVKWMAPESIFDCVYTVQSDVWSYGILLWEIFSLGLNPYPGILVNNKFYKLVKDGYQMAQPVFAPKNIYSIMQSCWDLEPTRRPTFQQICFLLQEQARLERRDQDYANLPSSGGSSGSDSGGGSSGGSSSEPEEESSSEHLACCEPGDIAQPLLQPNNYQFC

[3] = Effect on Cx3cr1 gene expression in 5XFAD mouse cortex at 1200 ppm administered as rodent chow starting from 1.5 months and measured after 7 months by RNA-Seq analysis (reference value: 15.803 to 19.787); type: functional; settings: route po, time 5.5 months, 4015 h
[4] = biological target: Tyrosine-protein kinase Lyn (Homo sapiens, UniProt P07948); assay: Inhibition of LYN_A (unknown origin)
Sequence of Tyrosine-protein kinase Lyn (P07948 whole entry): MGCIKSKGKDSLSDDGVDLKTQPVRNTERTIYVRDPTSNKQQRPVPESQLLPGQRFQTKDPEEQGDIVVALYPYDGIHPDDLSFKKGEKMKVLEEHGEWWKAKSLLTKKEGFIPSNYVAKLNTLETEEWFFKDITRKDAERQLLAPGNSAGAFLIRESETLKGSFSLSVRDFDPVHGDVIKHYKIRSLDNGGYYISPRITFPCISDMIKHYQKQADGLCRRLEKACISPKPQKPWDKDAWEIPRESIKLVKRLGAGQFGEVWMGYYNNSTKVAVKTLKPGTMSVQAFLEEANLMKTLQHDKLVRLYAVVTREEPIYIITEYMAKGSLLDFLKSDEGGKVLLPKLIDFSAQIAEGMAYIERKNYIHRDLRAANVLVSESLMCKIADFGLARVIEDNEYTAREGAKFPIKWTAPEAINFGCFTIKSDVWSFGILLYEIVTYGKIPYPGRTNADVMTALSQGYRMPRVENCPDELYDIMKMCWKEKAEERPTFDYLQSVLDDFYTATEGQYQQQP

[5] = biological target: Dual specificity tyrosine-phosphorylation-regulated kinase 1A (Homo sapiens, UniProt Q13627); assay: Inhibition of DYRK1A (unknown origin)
[6] = biological target: Serine/threonine-protein kinase PAK 4 (Homo sapiens, UniProt O96013); assay: Inhibition of PAK4 (unknown origin)
Sequence of Serine/threonine-protein kinase PAK 4 (O96013 whole entry): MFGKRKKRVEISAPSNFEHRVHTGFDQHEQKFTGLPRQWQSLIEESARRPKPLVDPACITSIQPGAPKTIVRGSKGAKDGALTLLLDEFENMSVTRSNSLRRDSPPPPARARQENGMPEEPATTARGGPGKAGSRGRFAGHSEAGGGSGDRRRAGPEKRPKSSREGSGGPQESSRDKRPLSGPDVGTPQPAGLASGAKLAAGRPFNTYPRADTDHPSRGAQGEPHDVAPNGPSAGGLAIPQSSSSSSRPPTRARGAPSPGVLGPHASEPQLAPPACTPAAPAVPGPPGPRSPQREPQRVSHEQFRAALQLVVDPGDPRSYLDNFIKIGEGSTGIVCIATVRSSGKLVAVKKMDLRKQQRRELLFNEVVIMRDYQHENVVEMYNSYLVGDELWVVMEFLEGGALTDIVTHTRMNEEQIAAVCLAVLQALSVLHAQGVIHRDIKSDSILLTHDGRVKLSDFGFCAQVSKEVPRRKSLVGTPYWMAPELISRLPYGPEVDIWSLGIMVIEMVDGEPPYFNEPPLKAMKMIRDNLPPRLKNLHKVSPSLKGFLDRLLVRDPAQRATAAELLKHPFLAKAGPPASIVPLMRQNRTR

Mus musculus [7] = assay: Effect on circulating leukocytes in wildtype mouse assessed as percentage of CD45+/PI- cells expressing CD11c at 1200 ppm administered as rodent chow for 10 to 24 weeks (reference value: 34.7 to 54.3 %); type: functional; settings: route po, time 10-24 weeks
[8] = Half-life in female rat at 1.13 mg/kg, iv administered as single dose; type: ADME, organism-based; settings: in vivo
[9] = Half-life in monkey at 1.35 mg/kg, iv administered as single dose; type: ADME, organism-based, Macaca mulatta; settings: rhesus monkey, in vivo
[10] = biological target: Tyrosine-protein kinase SYK (Homo sapiens, UniProt P43405); assay: Inhibition of SYK (unknown origin)
[11] = biological target: Casein kinase I isoform alpha (Homo sapiens, UniProt P48729); assay: Inhibition of CSNK1A1 (unknown origin)
Sequence of Casein kinase I isoform alpha (P48729 whole entry, canonical isoform): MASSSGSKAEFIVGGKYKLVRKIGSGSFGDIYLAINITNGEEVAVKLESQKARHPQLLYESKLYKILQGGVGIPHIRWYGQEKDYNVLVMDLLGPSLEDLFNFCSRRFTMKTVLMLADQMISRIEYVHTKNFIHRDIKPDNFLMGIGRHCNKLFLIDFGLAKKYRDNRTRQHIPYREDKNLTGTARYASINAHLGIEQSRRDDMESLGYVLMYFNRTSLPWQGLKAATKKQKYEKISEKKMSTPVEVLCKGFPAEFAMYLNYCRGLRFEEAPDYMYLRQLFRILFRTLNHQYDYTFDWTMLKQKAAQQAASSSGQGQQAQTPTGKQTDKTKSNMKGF

[12] = Effect on Clec7a gene expression in 5XFAD mouse thalamus at 1200 ppm administered as rodent chow starting from 1.5 months and measured after 7 months by RNA-Seq analysis (reference value: 3.412 to 4.381 RPKM); type: functional; settings: route po, time 5.5 months, 4015 h
Method in brief: (§1)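 WT and 5xFAD mice were treated with 1200 ppm PLX5622 chow or control chow from 1.5 to 7 months of age. Brains were microdissected into cortex, hippocampus and thalamus, and RNA was extracted from tissue powder. Whole-transcriptome RNA-Seq libraries were sequenced, with n = 4 per group per region (48 samples).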

[13] = Effect on Ctsz gene expression in 5XFAD mouse cortex at 1200 ppm administered as rodent chow starting from 1.5 months and measured after 7 months by RNA-Seq analysis (reference value: 27.650 to 42.003 RPKM); type: functional; settings: route po, time 5.5 months, 4015 h
[14] = biological target: Casein kinase I isoform gamma-1 (Homo sapiens, UniProt Q9HCP0); assay: Inhibition of CSNK1G1 (unknown origin)
Sequence of Casein kinase I isoform gamma-1 (Q9HCP0 whole entry, canonical isoform): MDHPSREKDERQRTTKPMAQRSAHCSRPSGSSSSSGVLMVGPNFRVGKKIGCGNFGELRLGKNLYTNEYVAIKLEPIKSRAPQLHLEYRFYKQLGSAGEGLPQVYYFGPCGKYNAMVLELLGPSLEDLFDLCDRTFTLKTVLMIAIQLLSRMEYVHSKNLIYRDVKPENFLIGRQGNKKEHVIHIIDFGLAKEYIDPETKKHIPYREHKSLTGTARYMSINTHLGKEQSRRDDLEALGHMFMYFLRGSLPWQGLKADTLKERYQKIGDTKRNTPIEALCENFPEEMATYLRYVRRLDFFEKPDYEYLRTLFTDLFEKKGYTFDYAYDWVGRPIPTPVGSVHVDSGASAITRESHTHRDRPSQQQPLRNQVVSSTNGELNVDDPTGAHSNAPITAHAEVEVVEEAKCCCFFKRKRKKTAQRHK

[15] = Effect on C1qa gene expression in wild type mouse thalamus at 1200 ppm administered as rodent chow starting from 1.5 months and measured after 7 months by RNA-Seq analysis (reference value: 19.070 to 32.518); type: functional; settings: route po, time 5.5 months, 4015 h; method in brief: as §1
[16] = biological target: MAP kinase-activated protein kinase 3 (Homo sapiens, UniProt Q16644); assay: Inhibition of MAPKAPK3 (unknown origin)
[17] = AUC (0 to infinity) in female rat at 45 mg/kg, po administered as single dose via gavage; type: ADME, organism-based; settings: in vivo
Mus musculus [18] = assay: Antialzheimer activity in 5XFAD mouse assessed as number of entries to perimeter zone at 1200 ppm administered as rodent chow for 10 to 24 weeks by Open field test (reference value: 22 to 55); type: functional; settings: route po, time 10-24 weeks
[19] = Effect on ccl6 gene expression in wild type mouse hippocampus at 1200 ppm administered as rodent chow starting from 1.5 months and measured after 7 months by RNA-Seq analysis (reference value: 0.451 to 0.597 RPKM); type: functional; settings: route po, time 5.5 months, 4015 h
Ephrin type-A receptor 5 = Ephrin type-A receptor 5 (Homo sapiens, UniProt P54756); assay: Inhibition of EPHA5 (unknown origin)
Sequence of Ephrin type-A receptor 5 (P54756 whole entry): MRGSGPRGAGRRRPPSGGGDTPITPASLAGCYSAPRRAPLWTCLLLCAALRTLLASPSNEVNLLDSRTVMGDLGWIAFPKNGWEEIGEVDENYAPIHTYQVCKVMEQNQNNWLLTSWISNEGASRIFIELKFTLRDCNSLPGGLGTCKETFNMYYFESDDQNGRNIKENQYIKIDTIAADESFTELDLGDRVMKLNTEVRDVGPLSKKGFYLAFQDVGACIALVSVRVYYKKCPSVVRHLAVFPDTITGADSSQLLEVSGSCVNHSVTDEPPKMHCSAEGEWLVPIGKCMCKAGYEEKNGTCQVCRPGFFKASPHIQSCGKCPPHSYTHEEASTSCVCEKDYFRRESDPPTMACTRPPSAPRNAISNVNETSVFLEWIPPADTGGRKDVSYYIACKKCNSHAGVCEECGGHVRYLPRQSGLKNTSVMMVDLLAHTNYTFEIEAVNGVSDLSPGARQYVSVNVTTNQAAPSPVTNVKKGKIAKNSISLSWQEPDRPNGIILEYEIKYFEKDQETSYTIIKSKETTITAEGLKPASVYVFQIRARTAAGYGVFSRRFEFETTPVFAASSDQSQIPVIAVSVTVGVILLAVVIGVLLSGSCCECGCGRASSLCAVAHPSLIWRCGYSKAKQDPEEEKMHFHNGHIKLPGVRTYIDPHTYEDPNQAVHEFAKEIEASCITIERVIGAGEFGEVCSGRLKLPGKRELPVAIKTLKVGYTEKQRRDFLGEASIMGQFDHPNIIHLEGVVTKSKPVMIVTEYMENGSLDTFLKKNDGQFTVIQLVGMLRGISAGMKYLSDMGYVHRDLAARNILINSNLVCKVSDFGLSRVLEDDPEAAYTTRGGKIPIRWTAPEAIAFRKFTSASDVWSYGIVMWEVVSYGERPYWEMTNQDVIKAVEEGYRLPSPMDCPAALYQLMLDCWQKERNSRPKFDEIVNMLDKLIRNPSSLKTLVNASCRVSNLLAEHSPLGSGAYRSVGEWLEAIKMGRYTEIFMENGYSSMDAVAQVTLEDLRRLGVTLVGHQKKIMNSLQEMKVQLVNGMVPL

Ephrin type-A receptor 8 = Ephrin type-A receptor 8 (Homo sapiens, UniProt P29322); assay: Inhibition of EPHA8 (unknown origin)
Sequence of Ephrin type-A receptor 8 (P29322 whole entry): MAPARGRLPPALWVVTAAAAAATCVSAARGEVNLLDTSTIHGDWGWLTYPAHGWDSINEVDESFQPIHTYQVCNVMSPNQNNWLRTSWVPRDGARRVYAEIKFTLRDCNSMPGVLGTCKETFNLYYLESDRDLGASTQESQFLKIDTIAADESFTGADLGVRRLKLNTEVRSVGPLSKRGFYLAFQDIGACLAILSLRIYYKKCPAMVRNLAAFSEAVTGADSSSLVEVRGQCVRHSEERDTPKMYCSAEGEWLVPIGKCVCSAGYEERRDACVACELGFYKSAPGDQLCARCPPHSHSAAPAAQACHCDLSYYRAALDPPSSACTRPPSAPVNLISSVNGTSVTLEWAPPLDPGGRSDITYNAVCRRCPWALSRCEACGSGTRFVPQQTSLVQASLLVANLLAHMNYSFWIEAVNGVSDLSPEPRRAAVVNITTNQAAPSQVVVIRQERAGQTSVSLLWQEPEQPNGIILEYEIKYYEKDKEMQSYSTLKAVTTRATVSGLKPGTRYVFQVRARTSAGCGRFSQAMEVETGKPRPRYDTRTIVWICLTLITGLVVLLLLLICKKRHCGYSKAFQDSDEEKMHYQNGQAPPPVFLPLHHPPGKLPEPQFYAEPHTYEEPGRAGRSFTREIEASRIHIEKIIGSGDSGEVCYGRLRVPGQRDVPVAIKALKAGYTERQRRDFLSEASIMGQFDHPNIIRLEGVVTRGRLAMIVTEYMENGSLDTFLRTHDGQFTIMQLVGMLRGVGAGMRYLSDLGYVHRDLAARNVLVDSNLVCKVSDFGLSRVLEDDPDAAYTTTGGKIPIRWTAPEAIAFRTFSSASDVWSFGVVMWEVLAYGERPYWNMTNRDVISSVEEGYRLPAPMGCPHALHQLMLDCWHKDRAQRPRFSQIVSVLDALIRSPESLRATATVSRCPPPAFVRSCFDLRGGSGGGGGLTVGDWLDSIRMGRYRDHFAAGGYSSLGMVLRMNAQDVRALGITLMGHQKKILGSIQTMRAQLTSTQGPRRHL

[20] = Toxicity in wildtype mouse assessed as proportion of time spent freezing at 1200 ppm administered as rodent chow for 10 to 24 weeks by […] (reference value: 0.10 to 0.53); settings: in vivo, po, time 10-24 weeks
[21] = biological target: Tyrosine-protein kinase Fes/Fps (Homo sapiens, UniProt P07332); assay: Inhibition of FES (unknown origin)
Sequence of Tyrosine-protein kinase Fes/Fps (P07332 whole entry): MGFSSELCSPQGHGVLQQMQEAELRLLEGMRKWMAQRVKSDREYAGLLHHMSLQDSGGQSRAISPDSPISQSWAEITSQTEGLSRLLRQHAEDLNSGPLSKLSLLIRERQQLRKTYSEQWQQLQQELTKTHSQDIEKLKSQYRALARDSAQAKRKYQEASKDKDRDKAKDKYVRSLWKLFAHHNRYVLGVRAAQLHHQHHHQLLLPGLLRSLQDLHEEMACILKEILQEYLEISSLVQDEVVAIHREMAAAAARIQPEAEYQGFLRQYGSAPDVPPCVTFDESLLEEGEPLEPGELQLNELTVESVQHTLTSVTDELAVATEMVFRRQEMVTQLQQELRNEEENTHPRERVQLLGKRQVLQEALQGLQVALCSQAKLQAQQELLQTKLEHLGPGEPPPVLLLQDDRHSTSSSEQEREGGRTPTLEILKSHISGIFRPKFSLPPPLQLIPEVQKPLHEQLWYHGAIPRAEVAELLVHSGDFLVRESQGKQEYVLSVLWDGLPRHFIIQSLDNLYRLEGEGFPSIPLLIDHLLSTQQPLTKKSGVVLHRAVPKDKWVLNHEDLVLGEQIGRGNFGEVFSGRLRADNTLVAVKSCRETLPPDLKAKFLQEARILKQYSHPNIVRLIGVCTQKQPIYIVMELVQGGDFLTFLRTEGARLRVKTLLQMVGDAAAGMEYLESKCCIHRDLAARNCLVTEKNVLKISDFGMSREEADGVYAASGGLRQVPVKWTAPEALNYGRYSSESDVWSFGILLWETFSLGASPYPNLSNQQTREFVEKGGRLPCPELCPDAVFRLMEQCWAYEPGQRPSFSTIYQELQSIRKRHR

[22] = Effect on Ctsz gene expression in wild type mouse cortex at 1200 ppm administered as rodent chow starting from 1.5 months and measured after 7 months by RNA-Seq analysis (reference value: 12.903 to 16.267 RPKM); type: functional; settings: route po, time 5.5 months, 4015 h

For `FC(F)(F)c1ccc(CNc2ccc(Cc3c[nH]c4ncc(Cl)cc34)cn2)cn1` [PEXIDARTINIB], which Activity (Mus musculus [1]) is on record?
Its Activity is greater than 99%.

What about the inhibition [2] of the same compound?
The inhibition was “Active”.

For `COc1ncc(F)cc1CNc1ccc(Cc2c[nH]c3ncc(C)cc23)c(F)n1` [PLX-5622], which Activity [3] is on record?
The Activity was 0.341 RPKM.

And the IC50 [4]?
The IC50 was greater than 1000 nM.

And the IC50 [5]?
Its IC50 is greater than 1000 nM.

What about the IC50 [6] of the same compound?
Its IC50 is greater than 1000 nM.

And the Activity (Mus musculus [7])?
Its Activity is 31.4%.

What about the half-life [8] of the same compound?
The half-life was 3.9 h.

What about the half-life [9] of the same compound?
The half-life was 2.2 h.

And the IC50 [10]?
Its IC50 is greater than 1000 nM.

And the IC50 [11]?
Its IC50 is greater than 1000 nM.

What about the Activity [12] of the same compound?
The Activity was 0 RPKM.

And the Activity [13]?
The Activity was 13.681 RPKM.

What about the IC50 [14] of the same compound?
Its IC50 is greater than 1000 nM.

What about the Activity [15] of the same compound?
Its Activity is 0 RPKM.

And the IC50 [16]?
Its IC50 is greater than 1000 nM.

And the AUC(0-inf) [17]?
The AUC(0-inf) was 181 µg·h/mL.

What about the Activity (Mus musculus [18]) of the same compound?
Its Activity is 7.

And the Activity [19]?
The Activity was 0 RPKM.

And the IC50 (Ephrin type-A receptor 5)?
The IC50 was greater than 1000 nM.

And the IC50 (Ephrin type-A receptor 8)?
Its IC50 is greater than 1000 nM.

And the Activity [20]?
The Activity was 0.13.

What about the IC50 [21] of the same compound?
Its IC50 is greater than 1000 nM.

And the Activity [22]?
Its Activity is 11.205 RPKM.
